Measurements reported in ChEMBL document CHEMBL1156153, “Novel benzofuran-3-one indole inhibitors of PI3 kinase-alpha and the mammalian target of rapamycin: hit to lead studies” (Bioorg Med Chem Lett, 2010).
≈ marks a conversion by molar mass, not a printed value.

Experiments:
[1] = biological target: Serine/threonine-protein kinase mTOR (Homo sapiens, UniProt P42345); experiment: Inhibition of mTOR
Outline: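 DELFIA-format mTOR kinase assay monitoring phosphorylation of His6-S6K substrate.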

[2] = Aqueous solubility at pH 7.4; format: physicochemical
Outline: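 Aqueous solubility measured at pH 7.4, reported in µg/mL.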

[3] = biological target: Phosphatidylinositol 4,5-bisphosphate 3-kinase catalytic subunit alpha isoform (Homo sapiens, UniProt P42336); experiment: Inhibition of PI3Kalpha
[4] = biological target: Phosphatidylinositol 4,5-bisphosphate 3-kinase catalytic subunit gamma isoform (Homo sapiens, UniProt P48736); experiment: Inhibition of PI3Kgamma
Outline: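 Fluorescence polarization assays for PI3K-α (p110α) and PI3K-γ (p110γ) monitored PIP3 production.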

PC-3 = experiment: Antiproliferative activity against human PC3 cells; format: functional, cell-based
Outline: (§1)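 Cell growth density monitored in Caco-2 (epithelial colorectal adenocarcinoma), LoVo (colon carcinoma) and PC3MM2/PC3 (prostate cancer) cultures; IC50 from means of two experiments.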

LoVo = experiment: Antiproliferative activity against human LoVo cells; format: functional, cell-based; outline: as §1
CYP3A4 = CYP3A4 (Homo sapiens, UniProt P08684); experiment: Inhibition of CYP3A4 at 3 uM; format: ADME
Caco-2 = experiment: Antiproliferative activity against human Caco-2 cells; format: functional, cell-based; outline: as §1
[5] = Inhibition of PI3K in human PC3 cells assessed as inhibition AKT phosphorylation after 6 hrs by densitometry; format: cell-based; details: PC-3, 6 h
Outline: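 PC-3 prostate cancer cells exposed to DMSO, 10 µM […] as positive control, or graded doses of test agent for 6 h. Lysates immunoblotted for Akt phosphorylated at Thr308 and for p-4EBP1. Inhibition assessed by densitometry of the p-Akt blots.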

Chain of Phosphatidylinositol 4,5-bisphosphate 3-kinase catalytic subunit alpha isoform (P42336 whole entry, canonical isoform): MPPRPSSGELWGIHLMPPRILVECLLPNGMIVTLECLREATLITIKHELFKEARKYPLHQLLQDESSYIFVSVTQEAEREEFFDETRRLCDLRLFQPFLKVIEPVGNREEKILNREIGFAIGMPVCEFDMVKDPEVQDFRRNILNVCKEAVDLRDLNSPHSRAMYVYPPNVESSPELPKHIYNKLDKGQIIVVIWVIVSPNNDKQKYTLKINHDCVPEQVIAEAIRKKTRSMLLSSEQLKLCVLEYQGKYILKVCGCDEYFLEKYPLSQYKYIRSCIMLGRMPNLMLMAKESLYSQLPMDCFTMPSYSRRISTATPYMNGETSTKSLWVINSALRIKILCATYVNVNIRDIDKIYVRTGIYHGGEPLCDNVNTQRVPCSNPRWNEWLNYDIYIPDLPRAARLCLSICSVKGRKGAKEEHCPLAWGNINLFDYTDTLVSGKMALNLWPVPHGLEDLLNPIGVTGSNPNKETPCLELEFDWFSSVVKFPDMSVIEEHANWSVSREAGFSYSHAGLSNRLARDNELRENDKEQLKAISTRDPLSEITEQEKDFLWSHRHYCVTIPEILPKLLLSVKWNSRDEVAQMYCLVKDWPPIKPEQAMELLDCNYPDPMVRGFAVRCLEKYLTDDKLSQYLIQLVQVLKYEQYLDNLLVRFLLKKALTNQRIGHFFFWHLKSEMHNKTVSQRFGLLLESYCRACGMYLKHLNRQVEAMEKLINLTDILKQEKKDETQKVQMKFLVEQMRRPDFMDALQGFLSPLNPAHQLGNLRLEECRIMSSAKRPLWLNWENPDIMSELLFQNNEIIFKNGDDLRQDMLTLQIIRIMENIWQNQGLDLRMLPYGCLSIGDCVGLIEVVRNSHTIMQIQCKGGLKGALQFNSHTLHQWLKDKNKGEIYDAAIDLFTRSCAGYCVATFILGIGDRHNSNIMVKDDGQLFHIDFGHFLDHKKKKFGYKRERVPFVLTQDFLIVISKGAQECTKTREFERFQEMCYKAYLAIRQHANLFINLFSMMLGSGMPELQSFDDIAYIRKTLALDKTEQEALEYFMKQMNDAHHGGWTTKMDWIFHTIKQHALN
Chain of CYP3A4 (P08684 whole entry): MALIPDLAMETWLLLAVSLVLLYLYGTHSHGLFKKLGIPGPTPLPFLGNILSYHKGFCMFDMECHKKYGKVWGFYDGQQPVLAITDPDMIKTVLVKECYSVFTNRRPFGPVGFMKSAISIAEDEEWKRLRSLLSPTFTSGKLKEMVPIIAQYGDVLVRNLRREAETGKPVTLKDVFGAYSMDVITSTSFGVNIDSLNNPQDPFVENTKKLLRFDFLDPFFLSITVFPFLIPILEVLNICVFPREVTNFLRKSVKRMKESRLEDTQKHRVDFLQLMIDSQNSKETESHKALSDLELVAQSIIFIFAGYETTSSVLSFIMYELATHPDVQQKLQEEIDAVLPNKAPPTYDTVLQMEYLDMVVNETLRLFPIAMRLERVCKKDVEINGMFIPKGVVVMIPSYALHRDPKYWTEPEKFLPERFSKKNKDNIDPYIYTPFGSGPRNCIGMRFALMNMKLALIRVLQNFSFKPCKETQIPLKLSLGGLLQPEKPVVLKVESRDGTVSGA
Chain of Phosphatidylinositol 4,5-bisphosphate 3-kinase catalytic subunit gamma isoform (P48736 whole entry, canonical isoform): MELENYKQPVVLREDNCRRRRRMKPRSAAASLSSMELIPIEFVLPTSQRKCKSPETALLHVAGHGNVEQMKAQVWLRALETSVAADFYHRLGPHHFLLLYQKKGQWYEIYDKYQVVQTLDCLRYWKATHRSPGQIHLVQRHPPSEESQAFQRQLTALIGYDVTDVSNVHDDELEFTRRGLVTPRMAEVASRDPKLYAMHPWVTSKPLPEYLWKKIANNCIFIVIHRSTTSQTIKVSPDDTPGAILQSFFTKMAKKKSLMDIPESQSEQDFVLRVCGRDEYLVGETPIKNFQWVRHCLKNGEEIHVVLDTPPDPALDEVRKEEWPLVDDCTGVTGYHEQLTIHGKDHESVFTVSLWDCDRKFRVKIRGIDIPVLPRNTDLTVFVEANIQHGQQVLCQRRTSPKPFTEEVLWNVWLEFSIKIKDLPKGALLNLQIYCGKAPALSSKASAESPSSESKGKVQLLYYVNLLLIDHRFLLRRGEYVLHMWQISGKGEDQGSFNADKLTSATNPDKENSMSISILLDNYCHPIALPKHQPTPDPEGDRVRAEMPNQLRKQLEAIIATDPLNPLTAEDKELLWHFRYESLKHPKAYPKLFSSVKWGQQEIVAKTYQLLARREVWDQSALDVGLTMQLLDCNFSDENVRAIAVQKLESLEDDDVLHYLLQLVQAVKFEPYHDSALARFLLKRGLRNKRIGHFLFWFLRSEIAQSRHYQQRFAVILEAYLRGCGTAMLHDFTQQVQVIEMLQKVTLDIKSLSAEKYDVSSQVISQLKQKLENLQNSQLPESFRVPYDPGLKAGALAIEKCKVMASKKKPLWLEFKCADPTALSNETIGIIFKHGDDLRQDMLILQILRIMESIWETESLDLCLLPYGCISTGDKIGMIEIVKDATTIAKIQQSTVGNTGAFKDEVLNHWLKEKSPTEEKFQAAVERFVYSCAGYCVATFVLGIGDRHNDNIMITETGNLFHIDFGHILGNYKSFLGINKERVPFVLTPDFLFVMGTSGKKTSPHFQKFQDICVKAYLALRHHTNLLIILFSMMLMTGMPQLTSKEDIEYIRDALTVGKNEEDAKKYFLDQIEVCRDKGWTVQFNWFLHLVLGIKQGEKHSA

SMILES | IC50 [1] [nM] | solubility [2] [µg/mL] | IC50 [3] [nM] | IC50 [4] [nM] | IC50 (PC-3) [nM] | IC50 (LoVo) [nM] | inhibition at 3 µM (CYP3A4) [%] | IC50 (Caco-2) [nM] | IC50 [5] [nM]
COc1ccc2c(c1)c(/C=C1\Oc3cc(O)cc(O)c3C1=O)cn2C | 62 | 1 (≈ 2.96 µM) | 106 | 587 | – | – | – | – | –
COc1ccc2c(c1)c(/C=C1\Oc3cc(O)cc(O)c3C1=O)c(C)n2CCCN1CCOCC1 | 18 | 1 (≈ 2.15 µM) | 8 | 76 | 2400 | 4600 | 68 | 4700 | –
Cc1[nH]c2ccc(Br)cc2c1/C=C1\Oc2cc(O)cc(O)c2C1=O | – | 1 (≈ 2.59 µM) | – | – | – | – | – | – | –
COc1ccc2c(c1)c(/C=C1\Oc3cc(O)cc(O)c3C1=O)cn2CCCN(C)C | 2120 | 32 (≈ 78.3 µM) | 40 | 2420 | – | – | – | – | –
O=C1/C(=C/c2c(-c3ccccn3)[nH]c3ccccc23)Oc2cc(O)cc(O)c21 | 22 | 3 (≈ 8.1 µM) | 3650 | – | – | – | – | – | –
O=C1/C(=C/c2c[nH]c3ccc(Cl)cc23)Oc2cc(O)cc(O)c21 | – | 1 (≈ 3.05 µM) | – | – | – | – | – | – | –
Cn1c(-c2ccccc2)c(/C=C2\Oc3cc(O)cc(O)c3C2=O)c2ccccc21 | 96 | 2 (≈ 5.22 µM) | 2670 | – | – | – | – | – | –
COc1ccc2c(c1)c(/C=C1\Oc3cc(O)cc(O)c3C1=O)c(C)n2CCN1CCN(C)CC1 | 11 | 30 (≈ 64.7 µM) | 5 | 473 | 2400 | 2200 | – | 4700 | –
COc1ccc2c(c1)c(/C=C1\Oc3cc(O)cc(O)c3C1=O)c(C)n2CCCN(C)C | 118 | 32 (≈ 75.7 µM) | – | 404 | 2800 | 5700 | – | 9300 | –
COc1ccc2c(c1)c(/C=C1\Oc3cc(O)cc(O)c3C1=O)c(C)n2CCN1CCOCC1 | 9 | 6 (≈ 13.3 µM) | 11 | 155 | 1500 | 2300 | 64 | 2000 | –
COc1ccc2c(c1)c(/C=C1\Oc3cc(O)cc(O)c3C1=O)cn2CCCN1CCOCC1 | 430 | 3 (≈ 6.66 µM) | 42 | 646 | – | – | 42 | – | –
COc1ccc2[nH]c(-c3ccccc3)c(/C=C3\Oc4cc(O)cc(O)c4C3=O)c2c1 | 10 | – | – | 11 | 800 | 1200 | 77 | 2100 | 385
COc1ccc2c(c1)c(/C=C1\Oc3cc(O)cc(O)c3C1=O)c(C)n2CCN(C)C | 18 | 1 (≈ 2.45 µM) | 9 | 283 | 1800 | 1700 | – | 2800 | –
O=C1/C(=C/c2c[nH]c3ccccc23)Oc2cc(O)cc(O)c21 | 9200 | 14 (≈ 47.7 µM) | 6750 | – | – | – | – | – | –
O=C1/C(=C/c2c(-c3ccc(Cl)cc3)[nH]c3ccccc23)Oc2cc(O)cc(O)c21 | – | 1 (≈ 2.48 µM) | – | – | – | – | – | – | –
Cn1cc(/C=C2\Oc3cc(O)cc(O)c3C2=O)c2ccccc21 | 800 | 2 (≈ 6.51 µM) | – | – | – | – | – | – | –
O=C1/C(=C/c2c(-c3ccc(F)cc3)[nH]c3ccccc23)Oc2cc(O)cc(O)c21 | – | 1 (≈ 2.58 µM) | – | – | – | – | – | – | –
O=C1/C(=C/c2c(-c3ccc4ccccc4c3)[nH]c3ccccc23)Oc2cc(O)cc(O)c21 | – | 1 (≈ 2.38 µM) | – | – | – | – | – | – | –
COc1ccc2c(c1)c(/C=C1\Oc3cc(O)cc(O)c3C1=O)cn2CCCN1CCN(CCO)CC1 | 1650 | 25 (≈ 50.7 µM) | 37 | 1360 | – | – | – | – | –
O=C1/C(=C/c2c(-c3ccccc3)[nH]c3ccccc23)Oc2cc(O)cc(O)c21 | 130 | 1 (≈ 2.71 µM) | 1030 | 2780 | – | – | – | – | –
COc1ccc2[nH]c(-c3cccnc3)c(/C=C3\Oc4cc(O)cc(O)c4C3=O)c2c1 | 1 | 1 (≈ 2.5 µM) | 1 | 9 | 1900 | 4700 | 57 | 7500 | –
COc1ccc2c(c1)c(/C=C1\Oc3cc(O)cc(O)c3C1=O)c(C)n2CCCN1CCN(CCO)CC1 | 108 | 36 (≈ 70.9 µM) | 6 | 109 | 10000 | 10000 | – | 10000 | –
COc1ccc2[nH]c(C)c(/C=C3\Oc4cc(O)cc(O)c4C3=O)c2c1 | 3 | 1 (≈ 2.96 µM) | 3 | 25 | 4000 | 3600 | 79 | 9000 | –
COc1ccc2c(c1)c(/C=C1\Oc3cc(O)cc(O)c3C1=O)c(C)n2C | 4 | 1 (≈ 2.85 µM) | 7 | 54 | 1300 | 2500 | 75 | 7200 | –
COc1ccc2c(c1)c(/C=C1\Oc3cc(O)cc(O)c3C1=O)c(C)n2CCCN1CCN(C)CC1 | 153 | 10 (≈ 20.9 µM) | 15 | 402 | 9500 | 7500 | – | 10000 | –
COc1ccc2[nH]cc(/C=C3\Oc4cc(O)cc(O)c4C3=O)c2c1 | – | 12 (≈ 37.1 µM) | – | – | – | – | 58 | – | –
